Source: ChEMBL document CHEMBL2380273, “Discovery of potent transient receptor potential vanilloid 1 antagonists: design and synthesis of phenoxyacetamide derivatives” (Bioorg Med Chem Lett, 2013)

What was measured:
[1] = biological target: Transient receptor potential cation channel subfamily V member 1 (Homo sapiens, UniProt Q8NER1); assay: Antagonist activity at human TRPV1 transfected in CHOK1 cells assessed as inhibition of capsaicin-induced intracellular calcium level measured for 120 secs by FLIPR analysis; format: cell-based, CHO-K1
Transient receptor potential cation channel subfamily V member 1, sequence (Q8NER1 whole entry): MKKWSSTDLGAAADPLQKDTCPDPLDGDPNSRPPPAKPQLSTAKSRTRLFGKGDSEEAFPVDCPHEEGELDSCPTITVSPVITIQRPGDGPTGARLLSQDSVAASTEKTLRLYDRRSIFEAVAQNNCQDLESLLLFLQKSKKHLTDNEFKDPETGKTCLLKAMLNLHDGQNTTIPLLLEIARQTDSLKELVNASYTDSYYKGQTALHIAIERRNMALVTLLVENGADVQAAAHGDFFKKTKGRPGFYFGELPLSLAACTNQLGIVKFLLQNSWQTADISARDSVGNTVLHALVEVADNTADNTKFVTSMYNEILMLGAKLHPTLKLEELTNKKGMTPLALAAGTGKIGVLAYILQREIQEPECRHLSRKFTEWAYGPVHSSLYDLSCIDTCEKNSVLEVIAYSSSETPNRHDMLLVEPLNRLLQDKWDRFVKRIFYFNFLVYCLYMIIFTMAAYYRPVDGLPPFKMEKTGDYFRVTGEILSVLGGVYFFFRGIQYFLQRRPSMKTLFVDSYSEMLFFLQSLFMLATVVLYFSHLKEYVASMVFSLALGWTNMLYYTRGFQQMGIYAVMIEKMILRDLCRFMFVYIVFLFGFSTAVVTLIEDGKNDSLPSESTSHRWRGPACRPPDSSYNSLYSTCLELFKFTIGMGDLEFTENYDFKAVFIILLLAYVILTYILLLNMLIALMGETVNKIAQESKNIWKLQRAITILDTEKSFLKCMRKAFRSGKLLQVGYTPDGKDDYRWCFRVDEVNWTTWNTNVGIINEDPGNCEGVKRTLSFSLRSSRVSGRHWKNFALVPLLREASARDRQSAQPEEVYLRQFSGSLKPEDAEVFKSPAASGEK
How it was run: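 CHO-K1 cells stably expressing hTRPV1, grown to 90% confluency, loaded 90 min at rt with Fluo4-AM (2 μM) in HBSS/20 mM HEPES pH 7.4, then washed three times. Test agent added at various concentrations together with 100 nM capsaicin. Peak fluorescence over 120 s averaged in triplicate. IC50 is the concentration giving 50% inhibition of the capsaicin control response.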

Rattus norvegicus [2] = assay: Reduction of cyclophosphamide-induced voiding frequency in iv dosed Sprague-Dawley rat cystitis and pollakiuria model measured for 20 mins; format: functional, organism-based
How it was run: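 Female Sprague–Dawley rats given cyclophosphamide 150 mg/kg ip. Bladder catheter implanted 4 h later, with saline infused at 3.6 mL/h for continuous cystometry. Once voiding frequency was stable, dosed iv with test agent or vehicle (20% cremophor EL). Voids counted for 20 min before and after dosing and expressed as % change. n=4, mean ± SEM; Bartlett's then Williams' test versus vehicle.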

Rattus norvegicus [3] = assay: Suppression of capsaicin-induced bladder contraction in iv dosed Sprague-Dawley rat overactive bladder model; format: functional, organism-based
How it was run: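 Female Sprague–Dawley rats anesthetized with urethane (1.0 g/kg ip) and bladder catheterized via the urethra, with saline infused at 3.0 mL/h for 5 min for basal pressure. Capsaicin 30 μg/kg iv given every 10 min. After stable contractions, test agent or vehicle (20% cremophor EL) given iv, followed by capsaicin again. Reported as % change in contraction. n=4, mean ± SEM; Bartlett's then Williams' test versus vehicle.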

Structure (SMILES) | IC50 [1] [nM] | Activity (Rattus norvegicus [2]) | Activity (Rattus norvegicus [3])
CN(C)c1ccc(NC(=O)COc2ccc(C(C)(C)C)cc2)cn1 | 59 |  | 
CN(CCO)c1ccc(NC(=O)COc2ccc(C34CC5CC(CC(C5)C3)C4)cc2)cn1 | > 10000 |  | 
CC(C)(C)c1ccc(OCC(=O)Nc2ccc(N3CCCC3)nc2)cc1 | 411 |  | 
CN(CCO)c1ccc(NC(=O)COc2ccc(C(F)(F)F)cc2)cn1 | > 10000 |  | 
CN(CCO)c1ncc(NC(=O)COc2ccc(C(C)(C)C)cc2)cc1Cl | 44 |  | 
CCN(C)c1ccc(NC(=O)COc2ccc(C(C)(C)C)cc2)cn1 | 583 |  | 
CN(CCO)c1ccc(NC(=O)COc2ccccc2)cn1 | > 10000 |  | 
CC(C)c1ccc(OCC(=O)Nc2ccc(N(C)CCO)nc2)cc1 | 110 |  | 
O=C(Nc1ccccc1Br)N[C@H]1CCN(c2ccc(C(F)(F)F)cn2)C1 | 120 |  | 
CC(C)(C)c1ccc(OCC(=O)Nc2ccc(N3CCC(O)C3)nc2)cc1 (centres undefined) | 516 |  | 

The next lines start with results.

IC50 [1] [nM] | Structure (SMILES) | Activity (Rattus norvegicus [2]) | Activity (Rattus norvegicus [3])
107 | CN(CCO)c1ccc(NC(=O)COc2ccc(C(C)(C)C)cc2C(C)(C)C)cn1 |  | 
33 | CN(CCO)c1ccc(NC(=O)COc2ccc(C(C)(C)C)cc2)cn1 | Dose-dependent effect | Dose-dependent effect
796 | CN(CCO)c1ccc(NC(=O)COc2ccccc2C(C)(C)C)cn1 |  | 
941 | CN(CCO)c1ccc(NC(=O)COc2ccc(C(C)(C)C)cc2N2CCCCC2)cn1 |  | 
2620 | CN(CCO)c1ccc(NC(=O)COc2cccc(C(C)(C)C)c2)cn1 |  | 
130 | Cc1cc(NC(=O)COc2ccc(C(C)(C)C)cc2)cnc1N(C)CCO |  | 
86 | CN(CCO)c1ccc(NC(=O)COc2ccc(C(C)(C)C)cc2Br)cn1 |  | 
